{"source": "ChEMBL document CHEMBL1121715", "about": "“New antiarrhythmic agents. 4. 1'-(Aminoalkyl)-1,2,3,4-tetrahydronaphthalene-1-spiro-3'-pyrrolidine-2',5'-dione derivatives” (J Med Chem, 1981)", "key": {"[1]": {"assay": "Total body clearance was measured at given dose.", "assay_type": "ADME, organism-based", "settings": "in vivo", "in_short": "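Blood levels came from the iv-infused dogs, measured by GC-FID after methylene chloride extraction and heptafluorobutyryl derivatization with an internal standard. Total body clearance was total dose divided by the blood-level AUC (zero to infinity); volume of distribution was clearance divided by the elimination rate constant.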"}, "[2]": {"assay": "Volume of distribution was measured at given dose of 34 umol/kg", "assay_type": "ADME, organism-based", "settings": "in vivo", "in_short": "(§1)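 In dogs given iv infusions, blood samples were alkaline-extracted (pH 10.3) into methylene chloride and derivatized with heptafluorobutyrylimidazole. Concentrations were measured by GC-FID against an internal standard using standard curves. Clearance was total dose ÷ blood-level AUC (zero to infinity), and volume of distribution was clearance ÷ elimination rate constant.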"}, "[3]": {"assay": "Volume of distribution was measured at given dose of 43 umol/kg", "assay_type": "ADME, organism-based", "settings": "in vivo", "in_short": "as §1"}, "[4]": {"assay": "Volume of distribution was measured at given dose of 81 umol/kg", "assay_type": "ADME, organism-based", "settings": "in vivo", "in_short": "as §1"}, "Canis familiaris [5]": {"species_on_record": "Canis familiaris", "assay": "(§2) The dose at which toxicity was measured.", "assay_type": "organism-based, Canis lupus familiaris", "settings": "dog, in vivo", "in_short": "(§3)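 Adult female dogs (6.7–14.5 kg) had two-stage ligation of the left anterior descending coronary artery the day before testing. After control ventricular rate, % ectopic beats and mean arterial pressure were recorded, the drug (HCl salt, isotonic solution) was infused iv without anesthesia at 0.1, 0.5 or 1.0 (mg/kg)/min, mostly 0.5. Infusion continued until the arrhythmia was abolished or cardiovascular/CNS toxicity appeared. Cumulative dose is given in mmol/kg; toxicity included convulsion and P-R prolongation ≥25%.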"}, "Canis familiaris [6]": {"species_on_record": "Canis familiaris", "assay": "(§4) Toxicity of blood level was measured", "assay_type": "organism-based, Canis lupus familiaris", "settings": "dog, in vivo", "in_short": "(§5)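 In coronary-ligated conscious dogs under iv infusion, blood was sampled at toxicity. Drug was extracted with methylene chloride at pH 10.3 (ammonium citrate/ammonia) with another analogue as internal standard, then derivatized with heptafluorobutyrylimidazole. Assay was GC-FID on 3% JXR, quantified from drug/internal standard peak-height ratio against standard curves; results in μmol/mL.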"}, "Canis familiaris [7]": {"species_on_record": "Canis familiaris", "assay": "as §2", "assay_type": "organism-based, Canis lupus familiaris", "settings": "dog, in vivo", "in_short": "as §3", "remark": "listed apart in the source"}, "Canis familiaris [8]": {"test_system": "Canis familiaris", "assay": "Blood level was measured in anesthetized 0.047 at given dose.", "assay_type": "functional, Canis lupus familiaris", "settings": "in the assay text read “unanesthetized” for “anesthetized”", "in_short": "(§6)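 Blood was sampled from unanesthetized dogs with coronary-ligation arrhythmias during iv drug infusion. Each 1 mL sample was mixed with internal standard and pH 10.3 ammonium citrate/ammonia buffer and extracted into methylene chloride. The extract was dried at 50 °C and derivatized with heptafluorobutyrylimidazole. Analysis was by GC with flame-ionization detection (3% JXR column, 220 °C). Concentration came from the drug/internal standard peak-height ratio against standard curves.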"}, "Canis familiaris [9]": {"test_system": "Canis familiaris", "assay": "Blood level was measured in anesthetized dog at 0.016d ose.", "assay_type": "functional, Canis lupus familiaris", "settings": "in the assay text read “unanesthetized” for “anesthetized”", "in_short": "as §6"}, "Canis familiaris [10]": {"species_on_record": "Canis familiaris", "assay": "as §4", "assay_type": "organism-based, Canis lupus familiaris", "settings": "dog, in vivo", "in_short": "as §5", "remark": "listed apart in the source"}, "Canis familiaris [11]": {"test_system": "Canis familiaris", "assay": "% ectopic beats was measured in anesthetized dog at 0.016 dose.", "assay_type": "functional, Canis lupus familiaris, Heart", "settings": "in the assay text read “unanesthetized” for “anesthetized”", "in_short": "(§7)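 Adult female dogs (6.7–14.5 kg) had the left anterior descending coronary artery ligated in two stages the day before testing. Dogs were unanesthetized. Ectopic beats (% of ventricular rate) and mean arterial pressure were read at maximal antiarrhythmic effect against the cumulative dose.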"}, "Canis familiaris [12]": {"test_system": "Canis familiaris", "assay": "% ectopic beats was measured in anesthetized dog at 0.047 dose.", "assay_type": "functional, Canis lupus familiaris, Heart", "settings": "in the assay text read “unanesthetized” for “anesthetized”", "in_short": "as §7"}, "Canis familiaris [13]": {"species_on_record": "Canis familiaris", "assay": "(§8) Maximum dose of the Compound", "assay_type": "ADME, organism-based, Canis lupus familiaris", "settings": "dog, in vivo", "in_short": "as §3"}, "Canis familiaris [14]": {"species_on_record": "Canis familiaris", "assay": "as §8", "assay_type": "functional, Canis lupus familiaris", "in_short": "as §3"}, "Canis familiaris [15]": {"test_system": "Canis familiaris", "assay": "MABP value was measured in anesthetized dog at 0.016 dose.", "assay_type": "functional, Canis lupus familiaris", "settings": "in the assay text read “unanesthetized dog” for “anesthetized dog”", "in_short": "as §7"}, "Canis familiaris [16]": {"test_system": "Canis familiaris", "assay": "MABP value was measured in anesthetized dog at 0.047 dose.", "assay_type": "functional, Canis lupus familiaris", "settings": "in the assay text read “unanesthetized dog” for “anesthetized dog”", "in_short": "as §3"}, "Canis familiaris [17]": {"test_system": "Canis familiaris", "assay": "Ventricular rate was measured in anesthetized dog at 0.016 dose", "assay_type": "functional, Canis lupus familiaris, Heart", "settings": "in the assay text read “unanesthetized dog” for “anesthetized dog”", "in_short": "as §3"}, "Canis familiaris [18]": {"test_system": "Canis familiaris", "assay": "Ventricular rate was measured in anesthetized dog at 0.047 dose", "assay_type": "functional, Canis lupus familiaris, Heart", "settings": "in the assay text read “unanesthetized dog” for “anesthetized dog”", "in_short": "as §3"}, "Mus musculus [19]": {"species_on_record": "Mus musculus", "assay": "Percentage toxicity measured as ataxia.", "assay_type": "organism-based", "settings": "in vivo", "in_short": "(§9)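 Mice (groups of 10) were dosed sc with drug in 0.9% saline and watched for 20 min for overt toxicity (ataxia, convulsions, loss of righting reflex, death) before chloroform exposure.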"}, "[20]": {"assay": "Percentage toxicity measured as death of mice.", "assay_type": "organism-based", "design": "concentration or dose not given beside the values", "settings": "mouse, in vivo; read-out: Death"}, "Mus musculus [21]": {"species_on_record": "Mus musculus", "assay": "Percentage toxicity measured as loss of righting reflex.", "assay_type": "organism-based", "settings": "in vivo", "in_short": "as §9"}, "Mus musculus [22]": {"test_system": "Mus musculus", "assay": "Protection against chloroform induced arrhythmias was measured in mice after sc administration at given dose.", "assay_type": "functional", "settings": "Mus musculus, sc; read-out: ED50", "in_short": "(§10)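 Groups of 10 unanesthetized mice got sc injection of drug in 0.9% saline. After 20 min observation they were placed one by one in chloroform-vapor-saturated air. When breathing stopped, the thorax was opened and the heart inspected by eye; coordinated ventricular contractions counted as protected.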"}, "Mus musculus [23]": {"test_system": "Mus musculus", "assay": "Protection against chloroform induced arrhythmias in mice after subcutaneous administration at 100 mg/kg dose.", "assay_type": "functional", "in_short": "as §10"}, "Mus musculus [24]": {"species_on_record": "Mus musculus", "assay": "Percentage toxicity measured as convulsions.", "assay_type": "organism-based", "settings": "in vivo", "in_short": "as §9"}, "[25]": {"assay": "Maximal concentration in dogs after intravenous administration", "settings": "dog, in vivo"}, "Canis familiaris [26]": {"test_system": "Canis familiaris", "assay": "Maximal concentration in dogs after intravenous administration", "settings": "dog, in vivo"}, "[27]": {"assay": "Maximal concentration in dogs after 34 umol/kg intravenous dose", "settings": "dog, in vivo"}}, "note": "“And” between values parts separate entries of the source, which are not always exact repeats. Equal entries are not always repeated.", "data": [{"smiles": "CCN(CC)CCCCN1C(=O)CC2(CCCc3ccc(OC)cc32)C1=O", "note": "(stereo not drawn)", "values": [{"measurement": "ClB", "setting": "[1]", "result": "8.22 mL/min/kg and 12.8 mL/min/kg"}, {"measurement": "clearance", "setting": "[1]; ClB", "result": 10.4, "unit": "mL/min/kg"}, {"measurement": "Vd", "setting": "[2]", "result": 2.64, "unit": "L/kg"}, {"measurement": "Vd", "setting": "[3]", "result": 2.47, "unit": "L/kg"}, {"measurement": "Vd", "setting": "[4]", "result": 3.41, "unit": "L/kg"}, {"measurement": "Cumulative dose", "setting": "Canis familiaris [5]", "result": 0.02}, {"measurement": "Blood level", "setting": "Canis familiaris [6]", "result": 18, "unit": "µM"}, {"measurement": "Cumulative dose", "setting": "Canis familiaris [7]", "result": 0.081}, {"measurement": "Blood level", "setting": "Canis familiaris [8]", "result": 0.02, "unit": "uM ml-1"}, {"measurement": "Blood level", "setting": "Canis familiaris [9]", "result": 0.011, "unit": "uM ml-1"}, {"measurement": "Blood level", "setting": "Canis familiaris [10]", "result": 0.029, "unit": "uM ml-1"}, {"measurement": "Etopic beats", "setting": "Canis familiaris [11]", "result": 1, "unit": "%"}, {"measurement": "Etopic beats", "setting": "Canis familiaris [12]", "result": 0, "unit": "%"}, {"measurement": "Dose", "setting": "Canis familiaris [13]", "result": 34, "unit": "µM/kg"}, {"measurement": "Dose", "setting": "Canis familiaris [14]", "result": "81 µM/kg and 43 µM/kg"}, {"measurement": "MABP", "setting": "Canis familiaris [15]", "result": 95, "unit": "mmHg"}, {"measurement": "MABP", "setting": "Canis familiaris [16]", "result": 100, "unit": "mmHg"}, {"measurement": "Ventricular rate", "setting": "Canis familiaris [17]", "result": 147, "unit": "beats min-1"}, {"measurement": "Ventricular rate", "setting": "Canis familiaris [18]", "result": 165, "unit": "beats min-1"}, {"measurement": "Ataxia", "setting": "Mus musculus [19]", "result": 0, "unit": "%"}, {"measurement": "mortality", "setting": "[20]", "result": 0, "unit": "%"}, {"measurement": "Loss of righting reflex", "setting": "Mus musculus [21]", "result": 0, "unit": "%"}, {"measurement": "ED50", "setting": "Mus musculus [22]", "result": 130, "unit": "µmol/kg"}, {"measurement": "Protection", "setting": "Mus musculus [23]", "result": 80, "unit": "%"}, {"measurement": "Convulsion", "setting": "Mus musculus [24]", "result": 0, "unit": "%"}, {"measurement": "Cmax", "setting": "[25]", "result": 29, "unit": "µM"}, {"measurement": "Cmax", "setting": "Canis familiaris [26]", "result": 20, "unit": "µM"}, {"measurement": "Cmax", "setting": "[27]", "result": 12, "unit": "µM"}]}]}
